Screens as filed in PubChem.
IDH1 R132H inh: blocks human IDH1 R132H reductase activity. O75874. diaphorase/resazurin fluorescence, 60 min. inhibition, % at 10 µM. 70,000 compounds, 0.18% hits. AID 624101; in the data active = inhibition above about 34%; inconclusive = no clear call, values can overlap the other calls; inactive = below about 11%
Target sequence (O75874 whole entry R132H): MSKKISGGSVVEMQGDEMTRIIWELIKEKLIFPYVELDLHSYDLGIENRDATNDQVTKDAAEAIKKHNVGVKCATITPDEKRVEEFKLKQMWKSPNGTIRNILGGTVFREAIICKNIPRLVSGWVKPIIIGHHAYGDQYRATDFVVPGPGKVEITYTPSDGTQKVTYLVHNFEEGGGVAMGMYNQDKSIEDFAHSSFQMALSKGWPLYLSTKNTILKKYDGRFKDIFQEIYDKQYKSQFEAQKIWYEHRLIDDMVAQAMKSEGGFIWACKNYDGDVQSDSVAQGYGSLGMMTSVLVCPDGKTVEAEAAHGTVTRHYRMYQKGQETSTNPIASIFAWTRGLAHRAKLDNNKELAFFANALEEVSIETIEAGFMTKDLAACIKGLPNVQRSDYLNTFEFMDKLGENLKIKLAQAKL
Pf Dd2 growth: inhibitors of Plasmodium falciparum Dd2 growth. P. falciparum Dd2 growth, SYBR Green, 72 h; stronger effect = lower value. activity change, % at 10 µM. 94,000 compounds, 2.3% hits. AID 1159554; in the data active = activity change below about -80%; inconclusive = no clear call, values can overlap the other calls
T cruzi growth-1: inhibitors of T. cruzi proliferation. T. cruzi beta-gal in NIH3T3, GalScreen luminescence, 90 h. inhibition, % at 8.34 µM. 77,000 compounds, 5.9% hits. AID 624255;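 active = mean inhibition above about 93%, with at least 55% of replicates each passing it, limit read from the data, passing the limit was not always enough; inconclusive = only one of those two conditions holds; inactive = neither condition holds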
GASC1 inh: inhibitors of human demethylase GASC-1 KDM4C | AID 720574 | Q9H3R0 | 96,000 compounds, 0.15% hits | inhibition, % at 12.5 µM | GST-KDM4C 2-372, H3K9me3 peptide, LANCE TR-FRET;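 active = mean replicate inhibition above about 25%, with at least 55% of replicates also reaching it, limit read from the data, passing the limit was not always enough; inconclusive = only one of those two conditions met; inactive = neither condition met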
Target sequence (Q9H3R0 2-372 limits assumed): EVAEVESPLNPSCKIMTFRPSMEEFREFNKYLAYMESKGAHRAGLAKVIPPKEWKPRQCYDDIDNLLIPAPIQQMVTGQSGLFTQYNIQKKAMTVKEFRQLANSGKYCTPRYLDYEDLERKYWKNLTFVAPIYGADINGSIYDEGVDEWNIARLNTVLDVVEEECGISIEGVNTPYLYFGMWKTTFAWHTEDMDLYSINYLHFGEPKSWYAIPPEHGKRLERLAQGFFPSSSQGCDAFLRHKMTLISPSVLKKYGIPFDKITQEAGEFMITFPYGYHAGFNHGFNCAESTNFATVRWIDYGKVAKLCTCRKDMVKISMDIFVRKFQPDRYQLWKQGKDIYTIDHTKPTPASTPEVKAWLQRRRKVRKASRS
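Assay system: GST-GASC-1 enzyme fragment 2-372 | Amount: 10 nM enzyme | Medium: HEPES buffer, pH 7.5, plus ascorbate | Reagent: H3K9me3 peptide substrate, Fe(II), 2-oxoglutarate | Doses: Single-point compound screen | Incubation: 30 min demethylation and 1 h detection at room temperature | Measured by: LANCE TR-FRET, excitation 340 nm, emissions 618 and 671 nm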
T cruzi growth-2: Trypanosoma cruzi proliferation inhibition; shares compounds with T cruzi growth-1; T. cruzi beta-gal in NIH3T3, GalScreen luminescence, 90 h; inhibition, % at 8.35 µM; 5,600 compounds, 72% hits; AID 651739;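 active = mean replicate inhibition above about 95% and at least 55% of replicates individually reaching it, limit read from the data; inconclusive = only one of the two criteria is met; inactive = neither criterion is met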
T cruzi growth-3: blocks T. cruzi growth in NIH3T3 host cells; shares compounds with T cruzi growth-1; T. cruzi beta-gal in NIH3T3, GalScreen luminescence, 90 h; inhibition, % at 2.09 µM; 5,600 compounds, 21% hits;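 active = mean inhibition above about 95%, with at least 55% of replicates also reaching it, limit read from the data; inconclusive = meets just one of the two conditions; inactive = meets neither condition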
3T3 cytotox: kills mouse NIH/3T3 fibroblasts; shares compounds with T cruzi growth-1; NIH/3T3 viability, CellTiter-Glo ATP luminescence, 90 h; cytotoxicity (signal decrease), % at 8.35 µM; 5,600 compounds, 14% hits; AID 651742;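 active = mean signal decrease across replicates above about 35% based on untreated-well scatter, with enough replicates individually passing, limit read from the data; inconclusive = no rule stated though some were filed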
NIH3T3 tox 2: cytotoxicity in mouse NIH/3T3 fibroblasts | inhibition, % at 24.9 µM | NIH/3T3 viability, CellTiter-Glo ATP luminescence, 90 h | 5,600 compounds, 56% hits | shares compounds with T cruzi growth-1 | AID 651744;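 active = mean loss of cell viability signal at or above a set limit, and enough replicates individually reaching it; inconclusive = meets only the mean limit or only the replicate share; inactive = meets neither condition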
Each line names hits and unclear results; the compound was inactive in the other large screens (follow-up assays come after a bar, where shown). Hits are enriched below; roughly 5.8% of the tested compounds scored in any of these assays.

O=C(Nc1cccc(F)c1)N1CCCCN2[C@H](CO)[C@H](c3ccc(C#Cc4ccccc4)cc3)[C@H]2C1	none (no result: IDH1 R132H inh)
O=C(CN1CCOCC1)N1CCCCN2[C@H](CO)[C@H](c3ccc(C#Cc4ccccc4F)cc3)[C@@H]2C1	T cruzi growth-1 106 (no result: IDH1 R132H inh) | T cruzi growth-2 101 | T cruzi growth-3 inactive | 3T3 cytotox 45 | NIH3T3 tox 2 76
N#C[C@@H]1N[C@H](CO)[C@@H]1c1ccc(C#CC2CCCC2)cc1	none (no result: IDH1 R132H inh)
C[C@H](CO)N1C[C@H](C)[C@H](CN(C)C(=O)Nc2ccc(C(F)(F)F)cc2)Oc2c(cccc2N(C)C)C1=O	T cruzi growth-1 96 | T cruzi growth-2 inactive | T cruzi growth-3 inactive | 3T3 cytotox inactive | NIH3T3 tox 2 inactive
CCn1c(SCC(=O)Nc2cccc(Cl)c2Cl)nnc1-c1ccc([N+](=O)[O-])cc1	none (no result: Pf Dd2 growth, T cruzi growth-1, GASC1 inh)
CC(C)CC#Cc1ccc2c(c1)O[C@H](CN(C)C(=O)c1ccccc1)[C@H](C)CN([C@@H](C)CO)S2(=O)=O	T cruzi growth-1 118 | T cruzi growth-2 104 | T cruzi growth-3 98 | 3T3 cytotox inactive | NIH3T3 tox 2 106
COc1cccc(-c2ccccc2[C@@H]2[C@@H](CO)N(C(=O)Cc3ccccc3)[C@H]2C#N)c1	none (no result: IDH1 R132H inh, T cruzi growth-1)
COc1ccccc1NC(=O)N1CCCCN2[C@H](C1)[C@@H](c1ccc(-c3cccc(C)c3)cc1)[C@@H]2CO	none (no result: IDH1 R132H inh)
Cn1c(SCC(=O)Nc2cc(C(F)(F)F)ccc2Cl)nnc1-c1cnccn1	none (no result: Pf Dd2 growth, T cruzi growth-1, GASC1 inh)
O=C(C[C@H]1C[C@H]2c3cc(NC(=O)NC4CCCC4)ccc3O[C@H]2[C@H](CO)O1)NCc1ccccc1	none
COc1ccc(C(=O)NCc2occc2C(=O)O)cc1	none (no result: Pf Dd2 growth, T cruzi growth-1, GASC1 inh)
Cc1ccccc1-c1ccc([C@@H]2[C@H]3CN(C(=O)Nc4ccccc4)CCCCN3[C@H]2CO)cc1	T cruzi growth-1 104 (no result: IDH1 R132H inh) | T cruzi growth-2 104 | T cruzi growth-3 inactive | 3T3 cytotox inactive | NIH3T3 tox 2 105
C[C@H](CO)N1C[C@H](C)[C@@H](CN(C)C(=O)Nc2ccccc2F)Oc2cc(-c3cccc(C#N)c3)ccc2S1(=O)=O	T cruzi growth-1 inconclusive (no result: IDH1 R132H inh) | T cruzi growth-2 103.2 | T cruzi growth-3 inactive | 3T3 cytotox 41.3 | NIH3T3 tox 2 69.2
CCC1C/C(=C\c2sccc2C)C(=O)/C(=C/c2sccc2C)C1 (configuration not stated)	none (no result: Pf Dd2 growth, T cruzi growth-1, GASC1 inh)
N#Cc1cccc(-c2ccc3c(c2)[C@@H]2[C@@H](CCN2C(=O)c2ccc4c(c2)OCO4)[C@H](CO)N3)c1	T cruzi growth-1 inconclusive (no result: IDH1 R132H inh) | T cruzi growth-2 97.2 | T cruzi growth-3 inactive | 3T3 cytotox inactive | NIH3T3 tox 2 48.0
C[C@H](CO)N1C[C@H](C)[C@H](CN(C)S(=O)(=O)c2cccs2)Oc2c(NC(=O)Nc3ccc(C(F)(F)F)cc3)cccc2C1=O	T cruzi growth-1 103.1 | T cruzi growth-2 inactive | T cruzi growth-3 inactive | 3T3 cytotox 56.1 | NIH3T3 tox 2 105.1
C[C@@H]1CCCCO[C@@H](CN(C)C(=O)Nc2ccc(F)cc2)[C@H](C)CN([C@@H](C)CO)C(=O)c2cc(NC(=O)c3ccccc3)ccc2O1	none (no result: IDH1 R132H inh)
C[C@@H]1CN([C@H](C)CO)S(=O)(=O)c2ccc(/C=C/c3ccccc3)cc2O[C@H]1CN(C)C(=O)Nc1cccc(F)c1	T cruzi growth-1 123.1 | T cruzi growth-2 95.6 | T cruzi growth-3 99.4 | 3T3 cytotox 73.0 | NIH3T3 tox 2 102.3
C[C@H](CO)N1C[C@H](C)[C@@H](CN(C)C(=O)C2CCCCC2)OCCCC[C@H](C)Oc2ccc(NC(=O)Nc3ccc(C(F)(F)F)cc3)cc2C1=O	T cruzi growth-1 120.2 | T cruzi growth-2 97.4 | T cruzi growth-3 109.9 | 3T3 cytotox inactive | NIH3T3 tox 2 inactive
Clc1ccc2nc(NCc3ccccn3)nc(-c3ccccc3)c2c1	none (no result: Pf Dd2 growth, T cruzi growth-1, GASC1 inh)
CC1(C)Cc2c(sc3nc(SCC(=O)c4ccccc4)nc(N)c23)CS1	none (no result: Pf Dd2 growth, T cruzi growth-1, GASC1 inh)
Cc1ccc2[nH]c(C)c(CCC(=O)O)c(=O)c2c1	none (no result: Pf Dd2 growth, T cruzi growth-1, GASC1 inh)
COc1ccc(CN(C)C[C@H]2OCCCC[C@H](C)Oc3ccc(NC(=O)Nc4cccc5ccccc45)cc3C(=O)N([C@H](C)CO)C[C@H]2C)cc1	Pf Dd2 growth -89.9, T cruzi growth-1 inconclusive | T cruzi growth-2 98.2 | T cruzi growth-3 106.2 | 3T3 cytotox inactive | NIH3T3 tox 2 55.4
Cc1ccccc1-c1ccc([C@H]2[C@H](CO)N3CCCCN(S(=O)(=O)c4ccc(F)cc4)C[C@@H]23)cc1	T cruzi growth-1 111.9 (no result: IDH1 R132H inh) | T cruzi growth-2 99.7 | T cruzi growth-3 109.6 | 3T3 cytotox inconclusive | NIH3T3 tox 2 103.8
Cc1sc(NC(=O)c2cc(-c3cccnc3)nc3ccccc23)c(C(=O)NC2CCCCC2)c1C	none (no result: Pf Dd2 growth, T cruzi growth-1, GASC1 inh)
N#C[C@@H]1[C@H](c2ccccc2-c2ccccc2F)[C@H](CO)N1C(=O)C1CC1	none (no result: IDH1 R132H inh, T cruzi growth-1)
CC(C)CC#Cc1ccc2c(c1)O[C@H](CN(C)Cc1ccccn1)[C@@H](C)CN([C@H](C)CO)S2(=O)=O	T cruzi growth-1 124 | T cruzi growth-2 106 | T cruzi growth-3 inactive | 3T3 cytotox inactive | NIH3T3 tox 2 106
CCCN(C)C[C@H]1Oc2cc(C#Cc3cccc(F)c3)ccc2S(=O)(=O)N([C@@H](C)CO)C[C@H]1C	T cruzi growth-1 108 (no result: Pf Dd2 growth) | T cruzi growth-2 102 | T cruzi growth-3 inactive | 3T3 cytotox inactive | NIH3T3 tox 2 103
COc1ccc(OC)c(N(CC(=O)Nc2ccc(Br)cc2F)S(C)(=O)=O)c1	none (no result: Pf Dd2 growth, T cruzi growth-1, GASC1 inh)
Cc1ccc(S(=O)(=O)N(C)C[C@@H]2Oc3cc(-c4cccc(F)c4)ccc3S(=O)(=O)N([C@H](C)CO)C[C@H]2C)cc1	T cruzi growth-1 103.7 | T cruzi growth-2 inactive | T cruzi growth-3 inactive | 3T3 cytotox 68.8 | NIH3T3 tox 2 46.5
C[C@H](CO)N1C[C@H](C)[C@H](CN(C)S(=O)(=O)c2ccc(F)cc2)Oc2ncc(-c3cccc(C(F)(F)F)c3)cc2C1=O	T cruzi growth-1 109 | T cruzi growth-2 102 | T cruzi growth-3 inactive | 3T3 cytotox 42 | NIH3T3 tox 2 54
COc1ccc(-c2nc(C#N)c(NCCN3CCOCC3)o2)cc1	none (no result: Pf Dd2 growth, T cruzi growth-1, GASC1 inh)
